Hits are enriched below; roughly 3.4% of the tested compounds scored in any of these assays.
VIM-2 inh – inhibitors of Pseudomonas aeruginosa VIM-2 metallo-beta-lactamase; AID 1527; 290,000 compounds, 0.89% hits; inhibition, % at 5.6 µM; purified VIM-2, nitrocefin hydrolysis, epi-absorbance fluorescence;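 active means inhibition above the mean of all tested compounds plus 3 SD, cutoff set per screening run, cut at about 7.5% in these data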;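 further: red hydrolysis product quenches plate fluorescence so inhibitors raise well fluorescence; 0% = enzyme with DMSO and 100% = DMSO without enzyme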
ANO1 activ – mouse TMEM16A channel activation, primary screen; HEK293 TMEM16A/YFP-H148Q/I152L, iodide quench fluorescence; stronger effect = lower value; B-score at 10 µM; 340,000 compounds, 0.3% hits;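 active means fluorescence-ratio B-score plate-corrected deviation score at least 3 library SD below zero, with starting fluorescence score within 5 deviations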;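 further: channel opened by trigger with iodide after compound preincubation; score built on the fluorescence ratio of max minus min over baseline; more negative score means more quench and so TMEM16A activation or potentiation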
CHT PAM – allosteric activators of human choline transporter CHT; CHT-expressing cells, membrane potential dye, choline EC20; stronger effect = higher value; LV-AA mutant CHT in HEK293 cells; B-score at 10 µM; 310,000 compounds, 0.49% hits; AID 488977;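 active means initial fluorescence not abnormally high and integrated response B-score, plate-corrected, over 3 SD above library mean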
TMEM16A inh – blocks the mouse calcium-activated chloride channel TMEM16A | 310,000 compounds, 1.2% hits | normalized B-score (activity score, 25-100; higher = stronger inhibition) at 10 µM | HEK293 TMEM16A/YFP iodide influx fluorescence, ionomycin | AID 588511;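 active means ratio plate-corrected score three or more library SD toward inhibition, starting fluorescence score within five deviations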;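 further: score derived from kinetic fluorescence span divided by baseline fluorescence per well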
IMP-1 inhibitor – inhibitors of Pseudomonas aeruginosa IMP-1 metallo-beta-lactamase; purified IMP-1, nitrocefin hydrolysis, epi-absorbance fluorescence; inhibition, % at 5.6 µM; AID 1556; 290,000 compounds, 0.45% hits;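 active means inhibition above the mean plus 3 SD of all compounds in the same screening run, cut at about 4.5% in these data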;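 further: 0% = IMP-1 with DMSO and 100% = DMSO wells lacking enzyme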
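System: Purified IMP-1 | Read-out basis: Percent enzyme inhibition | Controls: IMP-1 with DMSO as 0%, enzyme-free DMSO as 100% | Replicates: One well per compound | Doses: 5.6 µM nominal single concentration | Detection: Epi-absorbance fluorescence, 480 nm excitation, 530 nm emission | Incubation: 25 °C, 15 min preincubation, 25 min reaction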
CHT block – human CHT choline transport inhibition; Q9GZV3; CHT-expressing cells, membrane potential dye, choline response; stronger effect = lower value; B-score at 10 µM; 310,000 compounds, 0.86% hits; AID 488975;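 active means B-score over 3 SD under the library average, and starting fluorescence ratio not unusually high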;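 further: choline stimulus applied at its EC90 after an EC20 pre-addition; B-score computed on integrated fluorescence ratio after choline addition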
TMEM16A reconf – re-confirmation of mouse TMEM16A chloride channel inhibitors; shares compounds with TMEM16A inh; HEK293 TMEM16A/YFP-H148Q, iodide quench fluorescence; ionomycin added to raise cell calcium; inhibition, % at 10 µM; 2,300 compounds, 39% hits; AID 652189;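 active means mean duplicate percent inhibition, scaled so buffer wells are 0 and the reference blocker 100, over three buffer SD above buffer mean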
HEK293 Ca mobil – calcium mobilization counter-screen hit for TMEM16A inhibitor series | shares compounds with TMEM16A inh | TMEM16A/YFP HEK293, Fluo4 calcium mobilization | calcium response (% of ionomycin), % at 10 µM | 2,300 compounds, 2% hits | AID 652231;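 active means duplicate-averaged calcium signal over 20% of the ionomycin maximum, relative to buffer baseline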;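 further: each well's signal is peak minus trough fluorescence divided by its pre-addition baseline; 0% = buffer wells and 100% = ionomycin wells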
YFP-HEK293 quench – acts in parental YFP-HEK293 cells lacking TMEM16A, counter-screen | YFP ratio F(max-min)/F0 at 10 µM | 2,300 tested, under 10 active | shares compounds with TMEM16A inh | iodide YFP quench, ionomycin | AID 652233;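 active means yellow fluorescent protein signal ratio exceeding the buffer control mean by over 5 SD of those controls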;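 further: ratio is mean of duplicate wells from kinetic YFP trace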
ClC-1 rat inh – blocks the rat ClC-1 voltage-dependent chloride channel; shares compounds with TMEM16A inh; CHO ClC-1-YFP, iodide influx fluorescence quench; iodide control reads 0, buffer control 100; ratio percent, % at 10 µM; 2,300 tested, under 10 active;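 active means duplicate-mean ratio percent above the mean of iodide-only control wells, which defines zero, plus 5 of their SD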;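 further: higher percent means stronger block of ClC-1 iodide influx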
* marks the source's active call; other numbers are inactive results; i = inactive; . = no result given.

SMILES	VIM-2 inh	ANO1 activ	CHT PAM	TMEM16A inh	IMP-1 inhibitor	CHT block	TMEM16A reconf	HEK293 Ca mobil	YFP-HEK293 quench	ClC-1 rat inh
CSc1ncc(Cl)c(C(=O)C(C#N)c2nc3c(C)cc(C)cc3c(=O)[nH]2)n1 (configuration not stated)	-2	i	i	100*	-5	i	59%*	i	-0.9	-10
CCN1CCc2c(sc(N)c2C(N)=O)C1	1	i	i	i	2	i	27%*	i	-1.1	-4
Cc1cc(C(=O)COc2ccc(-c3nnco3)cc2)c(C)n1Cc1ccccc1	-3	i	i	100*	-2	i	18%*	i	-0.84	-16
O=C(Nc1nc(-c2ccccc2)cs1)c1cccs1	-4	i	i	25*	-3	i	22%*	i	-1.1	-2
CCn1c(CNc2ccc(Cl)cc2)nnc1SCC(=O)OC1CCCCC1	-1	i	i	100*	-1	i	18%*	i	-1.2	-8
Cc1cccn2c(=O)c3cc(C(=O)N(C)C)n(C)c3nc12	6	i	i	i	-1	i	.	.	.	.
COc1cc(/C=C/C(=O)N2CC(C)OC(C)C2)cc(OC)c1OC (configuration not stated)	1	i	i	i	-1	i	.	.	.	.
O=C(CSc1n[nH]c(-c2ccccc2O)n1)NC1CCCCC1	-5	i	i	100*	-1	i	i	i	-1.3	12
COc1ccc(C(CCNC(C)c2ccccc2)C(C)C)cc1 (configuration not stated)	-2	i	i	i	-1	i	.	.	.	.
Cc1ccc(-c2noc(CCCC(=O)NC3CCCCC3)n2)cc1	3	i	i	25*	2	i	i	i	-1.2	-16
CC(C)c1noc2ncc(C(=O)c3cc(Cl)cc(Cl)c3O)cc12	1	i	i	25*	0	i	32%*	i	-0.88	-4
COc1ccc(C(=O)CCC(=O)Nc2cccnc2)cc1OC	-2	i	i	i	0	i	.	.	.	.
N#CC1=C(N)Oc2cc(O)c(C=Nc3ccccc3)cc2C1c1ccccc1 (configuration not stated)	-2	i	i	i	-1	i	i	i	-0.96	46
O=C(Nc1ccc(F)cc1F)c1cc(-c2ccco2)on1	-2	i	i	100*	-2	i	i	i	-1.2	-6
CNc1nc(-c2c[nH]c3ccccc23)cs1	-5	i	i	i	-4	i	.	.	.	.
Cc1cnc(NC(=O)c2ccc3c(c2)OCCO3)s1	.	i	.	.	.	.	.	.	.	.
COCC(=O)N1CCC(n2nccc2NC(=O)c2ccccc2OC)CC1	-3	i	i	i	-3	i	.	.	.	.
Cc1onc(NC(=O)c2ccc(Cl)cc2Cl)c1Br	-1	i	i	i	-1	i	.	.	.	.
CCc1cc(=O)oc2c(C)c(OC(C)C(=O)NCCCN3CCOCC3)ccc12 (configuration not stated)	4	i	i	i	-2	i	.	.	.	.
COc1cccc(-c2cc(C(=O)NC3CCCCC3)no2)c1	-3	i	i	i	-2	i	.	.	.	.
O=C(N/N=C/c1ccc(O)cc1)c1ccc(COc2cc(Cl)ccc2Cl)o1	-2	-5.6*	i	25*	-2	i	i	i	-0.94	-12
Fc1ccc2[nH]c3c(NCc4ccccc4)ncnc3c2c1	-6	i	i	100*	-2	i	66%*	i	-1	-26
COc1cccc(C(=O)NC(=S)Nc2ccc(N3CCCC3)cc2)c1	-1	i	i	i	-2	i	.	.	.	.
CC1CC(C)CN(c2nc(N(C)c3ccccc3)nc(N)c2[N+](=O)[O-])C1 (configuration not stated)	-2	i	i	25*	-2	i	i	i	-1.1	-16
COc1ccc(S(=O)(=O)Oc2ccccc2C(N)=O)cc1	.	i	.	.	.	.	.	.	.	.
SMILES	VIM-2 inh	ANO1 activ	CHT PAM	TMEM16A inh	IMP-1 inhibitor	CHT block	TMEM16A reconf	HEK293 Ca mobil	YFP-HEK293 quench	ClC-1 rat inh
COc1ccc(S(=O)(=O)N2CCCCCC2)cc1C(=O)OCC(=O)NC(N)=O	2	i	i	i	0	i	.	.	.	.
O=C(NC(=S)Nc1ccccc1N1CCOCC1)c1ccc(-c2ccccc2F)o1	-2	i	i	i	-3	i	.	.	.	.
COc1cccc(N=Nc2c(=O)[nH]n3c(=O)c4c([nH]c23)CCC4)c1	-2	i	i	i	-6	i	.	.	.	.
Cc1nnc2ccc(N3CCCC3)nn12	-1	i	i	25*	-3	i	i	i	-0.94	-19
Cc1ccc(CSc2nnc(-c3ccc4c(c3)OCO4)o2)cc1	-2	i	i	i	-2	i	.	.	.	.
O=C(OCC(=O)N1CCC(Cc2ccccc2)CC1)c1cncc(Br)c1	.	i	.	.	.	.	.	.	.	.
Nc1o[nH]c(=O)c1C1CCCCC1	.	i	.	.	.	.	.	.	.	.
Cc1nnsc1C(=O)NC1CCCc2c1cnn2-c1ccccc1F (configuration not stated)	-1	i	i	100*	-1	i	i	i	-1.3	-6
NC(=O)C1CCCN(C(=O)CN2C(=O)NC(c3ccccc3)(c3ccccc3)C2=O)C1 (configuration not stated)	.	i	.	.	.	.	.	.	.	.
CC(=O)c1ccc(OCCCC(=O)N2CCN(S(=O)(=O)c3ccc(C(C)C)cc3)CC2)cc1	.	i	i	25*	.	i	i	i	-1	-12
c1ccc(C(Cc2nc(-c3ccncc3)no2)c2ccccc2)cc1	-3	i	i	100*	-3	i	24%*	i	-0.99	-20
Cc1ccc(S(=O)(=O)N2[C@@H](c3cccc(Cl)c3)C(C(=O)O)=CC[C@H]2c2ccc3c(c2)OCO3)cc1	.	i	i	i	.	i	.	.	.	.
OC1(c2ccc(OC(F)F)cc2)CSC(=Nc2cccnc2)N1C1CC1 (configuration not stated)	0	i	i	100*	1	i	20%*	i	-1.3	-24
CCC(=O)N(CC)C1=C(O)c2ccccc2C(=O)C1=O	1	i	i	25*	-2	i	26%*	i	-0.78	-10

Source: PubChem BioAssay
